Converted amounts (≈) assume the structure as drawn.
Columns and labels:
Escherichia coli [1] = test: Antimicrobial activity against Escherichia coli R477-100 by double-microdilution method; format: functional
Pseudomonas aeruginosa [2] = test: Activity of Pseudomonas aeruginosa APH(3')-2b assessed as rate of NADH absorbance decrease by pyruvate kinase/lactate dehydrogenase coupled assay
Outline: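 Recombinant APH(3')-IIb purified on a neomycin B affinity column. Substrate neamine 1–100 μM, inhibitor 0–1000 μM. Preincubation 5 min at 37 °C, then started with enzyme. NADH loss read at 340 nm; Ki by nonlinear regression.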

[3] = Toxicity in iv dosed ICR mouse assessed as effect on mortality after 4 days; format: organism-based; details: in vivo
[4] = Inhibition of Pseudomonas aeruginosa APH(3')-2b assessed as rate of NADH absorbance decrease by pyruvate kinase/lactate dehydrogenase coupled assay
Outline: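 Purified recombinant APH(3')-IIb, affinity-purified on a neomycin B column. ATP consumption followed by pyruvate kinase/lactate dehydrogenase coupling as NADH decrease at 340 nm. Buffer: 50 mM Tris-HCl pH 7.5, 40 mM KCl, 10 mM MgCl2, 1 mM ATP, 2.5 mM PEP. Neamine substrate 1–100 µM, inhibitor 0–1000 µM. 5 min preincubation at 37 °C, started with enzyme. Ki by nonlinear regression.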

Pseudomonas aeruginosa [5] = test: Antimicrobial activity against Pseudomonas aeruginosa ATCC 27853 by double-microdilution method; format: functional
Bacillus subtilis = test: Antimicrobial activity against Bacillus subtilis by double-microdilution method; format: functional
Outline: (§1)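 Double-microdilution method following NCCLS, starting at 384 µg/mL of compound with doubling dilutions. Run in triplicate (a table footnote says duplicates), with analogous results in three separate experiments.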

[6] = system: Staphylococcus epidermidis; test: Antimicrobial activity against Staphylococcus epidermidis ATCC 12228 by double-microdilution method; format: functional; outline: as §1
Escherichia coli [7] = test: Inhibition of translation in Escherichia coli S30 extract by coupled transcription/translation assay; format: functional
Outline: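 E. coli S30 extract for circular DNA with pBES-Tluc plasmid, coupled transcription/translation. 25 µL reactions with varied aminoglycoside concentrations, 60 min at 37 °C, then 5 min on ice. Diluted into Tris-phosphate 25 mM pH 7.8 buffer with DTT, CDTA, glycerol, Triton X-100 and BSA. Luciferase luminescence read at once; IC50 fitted from concentration-response curves of at least two independent experiments.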

Escherichia coli [8] = test: Antimicrobial activity against Escherichia coli ATCC 25922 by double-microdilution method; format: functional
Escherichia coli [9] = test: Antimicrobial activity against Escherichia coli XL1 expressing APH(3')-1a by double-microdilution method; format: functional
Pseudomonas aeruginosa [10] = test: Antimicrobial activity against Pseudomonas aeruginosa 584/5 isolate by double-microdilution method; format: functional
Pseudomonas aeruginosa [11] = test: Antimicrobial activity against Pseudomonas aeruginosa 590 isolate by double-microdilution method; format: functional; outline: as §1

NC[C@H]1O[C@H](O[C@H]2[C@H](O)[C@@H](O)[C@H](N)C[C@@H]2N)[C@H](N)[C@@H](O)[C@@H]1O [NEAMINE]
MIC (Escherichia coli [1]): 96 µg/mL (≈ 298 µM) | Km (Pseudomonas aeruginosa [2]): 10.3 µM | kcat (Pseudomonas aeruginosa [2]): 1.7 s⁻¹ | LD50 at 96 h [3]: 161 mg/kg

NC[C@@H]1CC[C@@H](N)[C@@H](O[C@H]2[C@H](O)[C@@H](O)[C@H](N)C[C@@H]2N)O1 [GENTAMINE C1A]
MIC (Escherichia coli [1]): 192 µg/mL (≈ 661 µM) | Ki [4]: 650 µM | LD50 at 96 h [3]: 103 mg/kg

CN[C@@H]1[C@@H](O)[C@@H](O[C@@H]2[C@@H](O)[C@H](O[C@H]3O[C@H](CN)[C@H]4OCO[C@@H]4[C@H]3N)[C@@H](N)C[C@H]2N)OC[C@]1(C)O
MIC (Pseudomonas aeruginosa [5]): 24 µg/mL (≈ 48.6 µM) | MIC (Bacillus subtilis): 12 µg/mL (≈ 24.3 µM) | MIC [6]: 24 µg/mL (≈ 48.6 µM) | MIC (Escherichia coli [1]): 48 µg/mL (≈ 97.3 µM) | LD50 at 96 h [3]: 226 mg/kg | IC50 (Escherichia coli [7]): 0.038 µM | MIC (Escherichia coli [8]): 48 µg/mL (≈ 97.3 µM) | MIC (Escherichia coli [9]): 12 µg/mL (≈ 24.3 µM) | MIC (Pseudomonas aeruginosa [10]): 24 µg/mL (≈ 48.6 µM) | MIC (Pseudomonas aeruginosa [11]): 48 µg/mL (≈ 97.3 µM)

CNC1C(O)C(OC2C(N)CC(N)C(OC3OC(CN)CCC3N)C2O)OCC1(C)O (stereo not drawn) [GENTAMICIN C1A]
MIC (Bacillus subtilis): 6 µg/mL (≈ 13.3 µM) | MIC [6]: 6 µg/mL (≈ 13.3 µM) | MIC (Pseudomonas aeruginosa [11]): 384 µg/mL (≈ 854 µM)

NC[C@H]1O[C@H](O[C@H]2[C@H](O)[C@@H](O)[C@H](N)C[C@@H]2N)[C@H](N)[C@H]2OCO[C@@H]21
MIC (Escherichia coli [1]): > 384 µg/mL | Ki [4]: 642 µM | LD50 at 96 h [3]: 303 mg/kg

From ChEMBL document CHEMBL1141721, “Structure-toxicity relationship of aminoglycosides: correlation of 2'-amine basicity with acute toxicity in pseudo-disaccharide scaffolds” (Bioorg Med Chem, 2008)
